Experimental data pooled from the literature.
ABL1: Tyrosine-protein kinase ABL1 (ABL1, Homo sapiens, UniProt P00519)
ABL1 phosphorylated: Tyrosine-protein kinase ABL1, phosphorylated (ABL1, Homo sapiens, UniProt P00519)
ABL1 F317I: Tyrosine-protein kinase ABL1 (ABL1, Homo sapiens, UniProt P00519, F317I)

target	test	setting	endpoint	result	Structure (SMILES)
ABL1	enzyme activity, inhibitor	1 nM	inhibition	65%	Cc1nc(Nc2ncc(C(=O)Nc3c(C)cccc3Cl)s2)cc(N2CCCCC2)n1
Tyrosine-protein kinase ABL1, phosphorylated (ABL1, Homo sapiens, UniProt P00519, Q252H)	binding, competition with immobilised ligand	0.5 µM	remaining binding	99%	CCCCC(=O)Nc1ccc(-c2ccc3ncn(CCC)c(=O)c3c2)cn1
ABL1 phosphorylated	binding, competition with immobilised ligand	1 µM	remaining binding	100%	C[C@H]1CC[C@H](n2c3cnccc3c3cnc(Nc4ccc5c(n4)CCN(C(=O)CO)C5)nc32)CC1
Tyrosine-protein kinase ABL1 (ABL1, Homo sapiens, UniProt P00519, M351T)	cell-free assay	1 µM	remaining signal	100%	COc1ccc2oc(-c3ccc4nc(N)oc4c3)c/c(=N\c3ccccc3NC(=O)CCN)c2c1
ABL1 phosphorylated	cell-free assay, competition with immobilised ligand	25 µM	remaining binding	96%	N#Cc1ccc(NC(=O)Nc2ccccc2)cc1
ABL1 F317I	binding	1 µM	remaining binding	87%	COc1ccc2[nH]c3c4[nH]c5ccc(OC)cc5c4c4c(c3c2c1)C(=O)NC4=O
Tyrosine-protein kinase ABL1, phosphorylated (ABL1, Homo sapiens, UniProt P00519, F317I)	enzyme activity, inhibitor	1 µM	inhibition	27%	C=CC(=O)N1CCC([C@@H]2CCNc3c(C(N)=O)c(-c4ccc(Oc5ccccc5)cc4)nn32)CC1
Tyrosine-protein kinase ABL1 (ABL1, Homo sapiens, UniProt P00519, Y253F)	binding	1 µM	remaining binding	20%	CN1CCN(C(=O)c2ccc(NC(=O)Nc3ccc(N(C)c4ccnc(Nc5ccc(CS(C)(=O)=O)cc5)n4)cc3)cc2)CC1
ABL1	enzyme activity, inhibitor	1 nM	inhibition	86%	[2H]c1cc(C)c(NC(=O)c2cnc(Nc3cc(N4CC[C@@H](N)C4)nc(C)n3)s2)c(Cl)c1
Tyrosine-protein kinase ABL1, non-phosphorylated (ABL1, Homo sapiens, UniProt P00519, T315I)	enzyme activity, inhibitor	1 µM	inhibition	19%	CC#CC(=O)N1CCC[C@H]1c1nc(-c2ccc(C(=O)Nc3ccccn3)cc2)c2c(N)nccn12
ABL1	enzyme activity, inhibitor	10 nM	inhibition	> 90%	[2H]c1cc(C)c(NC(=O)c2cnc(Nc3cc(N4CCCCC4)nc(C)n3)s2)c(Cl)c1
ABL1 F317I	binding	1 µM	remaining binding	85%	Cc1ccc(NC(=O)c2ccnc(C(F)(F)F)c2)cc1-c1cc(OCCO)nc(N2CCOCC2)c1
ABL1	enzyme activity, inhibitor	1 nM	inhibition	86%	[2H]c1cc(C)c(NC(=O)c2cnc(Nc3cc(N4CC[C@H](O)C4)nc(C)n3)s2)c(Cl)c1
Tyrosine-protein kinase ABL1, phosphorylated (ABL1, Homo sapiens, UniProt P00519, M351T)	enzyme activity, inhibitor	1 µM	inhibition	13%	CO[C@@H]1[C@H](N(C)C(=O)c2ccccc2)C[C@H]2O[C@]1(C)n1c3ccccc3c3c4c(c5c6ccccc6n2c5c31)C(=O)NC4
ABL1	enzyme activity, inhibitor	1 nM	inhibition	92%	Cc1nc(Nc2ncc(C(=O)Nc3c(C)cccc3Cl)s2)cc(N2CC[C@H](N)C2)n1
Tyrosine-protein kinase ABL1 (ABL1, Homo sapiens, UniProt P00519, E255K)	binding	0.1 µM	remaining binding	23%	C1=C/COCc2cc(ccc2OCCN2CCCC2)Nc2nccc(n2)-c2cccc(c2)COC/1
